Measured values reported in ChEMBL document CHEMBL2440018 (J Med Chem, 2013).
pKi: −log10 of the molar value. Active and inactive are the calls of the source. The calls are words filed in the database; no cut-off is given here.

Legend:
Brain [1] = assay: AUC (0 to infinity) in C57Bl/6J mouse brain assessed as 4-(4-(thiiran-2-ylmethylsulfonyl)phenoxy)phenol at 25 mg/kg, sc; format: ADME, organism-based; set-up: time infinity, dose 25 mg/kg, route subcutaneous; settings: in vivo
Outline: (§1)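 Mice were dosed sc once at 25 mg/kg; plasma and perfused brain (n = 3 per time point) were quantified by UPLC/ESI-MRM. AUC0-last came from the mean concentration-time curve by the trapezoidal rule, and AUC0-∞ = AUC0-last + Clast/k. α and β half-lives came from linear regression on the linear portion of the concentration-time data, with t1/2 = ln2/k.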

Liver [2] = assay: Metabolic stability in rat liver S9 fraction assessed as formation of Ethyl-carbamic acid 4-[4-(1-oxo-1lambda4-thiiran-2-ylmethanesulfonyl)-phenoxy]-phenyl ester at 50 uM after 30 mins by reversed-phase LC/MS analysis; format: ADME, subcellular; settings: s9, 0.5 h
Outline: (§2)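 50 µM compound was incubated with rat liver S9 (1.0 mg) and 0.5 mM NADPH in 50 mM potassium phosphate, pH 7.4, at 37 °C for 30 min. The reaction was stopped with one volume of acetonitrile and centrifuged. Metabolites in the supernatant were identified by reversed-phase LC/ESI-QTOF mass spectrometry.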

[3] = biological target: Matrix metalloproteinase-14 (Homo sapiens, UniProt P50281); assay: Inhibition of human recombinant MMP-14 catalytic domain using MOCAcPLGLA2pr(Dnp)AR-NH2 as substrate by fluorescence spectrophotometric analysis
Plasma [4] = assay: Metabolic stability in C57Bl/6J mouse plasma assessed as formation of 4-(4-(thiiran-2-ylmethylsulfonyl)phenoxy)phenol at 25 mg/kg, sc measured at 10 to 240 mins; format: ADME, organism-based; set-up: dose 25 mg/kg, route subcutaneous; settings: in vivo
Outline: (§3)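 Female C57Bl/6J mice (6–8 weeks, 16–19 g) received a single 100 µL sc dose equivalent to 25 mg/kg, in 10% DMSO/25% Tween 80/65% water or 80% propylene glycol/20% DMSO. Terminal heparinised vena cava blood gave plasma, and saline-perfused whole brain was taken; n = 3 per time point. Acetonitrile extracts with internal standard were run by UPLC/ESI-MRM against matrix calibration curves, linear 0.05–5 µM.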

[5] = biological target: T1, Matrilysin (Homo sapiens) (UniProt P09237); assay: Inhibition of human recombinant MMP-7 at 50 uM by fluorescence spectrophotometric analysis relative to control
T1 sequence (whole entry): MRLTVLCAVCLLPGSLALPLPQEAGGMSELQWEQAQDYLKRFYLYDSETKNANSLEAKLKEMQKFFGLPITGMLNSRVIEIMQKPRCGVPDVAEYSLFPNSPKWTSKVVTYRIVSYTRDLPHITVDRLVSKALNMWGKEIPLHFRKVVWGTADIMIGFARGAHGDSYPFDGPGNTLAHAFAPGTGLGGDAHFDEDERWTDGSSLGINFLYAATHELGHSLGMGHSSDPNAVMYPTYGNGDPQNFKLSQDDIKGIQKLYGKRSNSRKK

[6] = biological target: 72 kDa type IV collagenase (Homo sapiens, UniProt P08253); assay: Inhibition of human recombinant MMP-2 using MOCAcPLGLA2pr(Dnp)AR-NH2 as substrate by fluorescence spectrophotometric analysis
Sequence of 72 kDa type IV collagenase (P08253 whole entry): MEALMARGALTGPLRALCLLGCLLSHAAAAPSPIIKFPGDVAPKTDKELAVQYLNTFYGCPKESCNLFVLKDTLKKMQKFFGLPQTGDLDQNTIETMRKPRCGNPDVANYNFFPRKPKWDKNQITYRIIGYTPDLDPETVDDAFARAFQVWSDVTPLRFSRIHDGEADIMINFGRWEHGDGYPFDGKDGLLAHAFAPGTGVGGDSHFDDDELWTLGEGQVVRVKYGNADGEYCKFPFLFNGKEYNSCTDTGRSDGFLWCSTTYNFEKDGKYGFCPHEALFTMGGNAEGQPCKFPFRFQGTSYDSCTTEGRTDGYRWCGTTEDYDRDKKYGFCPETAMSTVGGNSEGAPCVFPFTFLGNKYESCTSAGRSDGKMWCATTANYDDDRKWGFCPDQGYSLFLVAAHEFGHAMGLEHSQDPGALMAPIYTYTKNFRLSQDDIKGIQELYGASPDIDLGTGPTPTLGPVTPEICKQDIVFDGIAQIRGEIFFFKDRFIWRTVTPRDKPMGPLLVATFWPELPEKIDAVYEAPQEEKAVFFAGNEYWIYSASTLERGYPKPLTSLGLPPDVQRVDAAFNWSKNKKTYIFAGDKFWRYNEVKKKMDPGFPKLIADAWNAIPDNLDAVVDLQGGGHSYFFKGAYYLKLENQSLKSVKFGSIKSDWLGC

Plasma [7] = assay: AUC (0 to infinity) in C57Bl/6J mouse plasma assessed as 4-(4-(thiiran-2-ylmethylsulfonyl)phenoxy)phenol at 25 mg/kg, sc; format: ADME, organism-based; set-up: time infinity, dose 25 mg/kg, route subcutaneous; settings: in vivo; outline: as §1
Brain [8] = assay: Drug uptake in C57Bl/6J mouse brain assessed as 4-(4-(thiiran-2-ylmethylsulfonyl)phenoxy)phenol measured per mg of tissue at 25 mg/kg, sc measured at 20 mins by reversed phase UPLC/ESI-MRM analysis; format: ADME, organism-based; set-up: dose 25 mg/kg, route subcutaneous; settings: in vivo; outline: as §3
[9] = biological target: T2, Interstitial collagenase (Homo sapiens) (UniProt P03956); assay: Inhibition of human recombinant MMP-1 catalytic domain at 50 uM by fluorescence spectrophotometric analysis relative to control
T2 sequence (whole entry): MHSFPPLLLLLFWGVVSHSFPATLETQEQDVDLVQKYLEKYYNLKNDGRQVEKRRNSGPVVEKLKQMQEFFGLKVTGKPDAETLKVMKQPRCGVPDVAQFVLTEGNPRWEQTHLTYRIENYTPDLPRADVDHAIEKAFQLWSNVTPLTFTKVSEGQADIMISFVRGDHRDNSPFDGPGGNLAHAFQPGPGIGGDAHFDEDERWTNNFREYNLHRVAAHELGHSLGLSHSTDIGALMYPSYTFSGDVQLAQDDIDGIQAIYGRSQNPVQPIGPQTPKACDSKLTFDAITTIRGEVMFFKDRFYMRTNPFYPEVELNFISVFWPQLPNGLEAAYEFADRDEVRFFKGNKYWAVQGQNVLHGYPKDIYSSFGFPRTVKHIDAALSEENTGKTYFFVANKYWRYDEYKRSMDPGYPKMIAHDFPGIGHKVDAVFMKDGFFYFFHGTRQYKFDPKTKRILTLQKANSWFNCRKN

[10] = biological target: Stromelysin-1 (Homo sapiens) (UniProt P08254); assay: Inhibition of human recombinant MMP-3 catalytic domain at 50 uM by fluorescence spectrophotometric analysis relative to control
[11] = biological target: MMP-2/MMP-14 (Homo sapiens) (UniProt P50281+P08253); assay: Selectivity ratio of Ki for human recombinant MMP-14 catalytic domain to Ki for human recombinant MMP-2
Plasma [12] = assay: Plasma concentration in C57Bl/6J mouse assessed as 4-(4-(thiiran-2-ylmethylsulfonyl)phenoxy)phenol at 25 mg/kg, sc measured at 4 hrs by reversed phase UPLC/ESI-MRM analysis; format: ADME, organism-based; set-up: dose 25 mg/kg, route subcutaneous; settings: in vivo; outline: as §3
Plasma [13] = assay: Plasma concentration in C57Bl/6J mouse assessed as 4-(4-(thiiran-2-ylmethylsulfonyl)phenoxy)phenol at 25 mg/kg, sc measured at 10 mins by reversed phase UPLC/ESI-MRM analysis; format: ADME, organism-based; set-up: dose 25 mg/kg, route subcutaneous; settings: in vivo; outline: as §3
Plasma [14] = assay: Primary phase half life in C57Bl/6J mouse plasma assessed as 4-(4-(thiiran-2-ylmethylsulfonyl)phenoxy)phenol at 25 mg/kg, sc; format: ADME, organism-based; set-up: dose 25 mg/kg, route subcutaneous; settings: in vivo; outline: as §1
Neutrophil collagenase = Neutrophil collagenase (Homo sapiens, UniProt P22894); assay: Inhibition of human recombinant MMP-8 catalytic domain using […] as substrate by fluorescence spectrophotometric analysis
Sequence of Neutrophil collagenase (P22894 whole entry, the tested form may be a part): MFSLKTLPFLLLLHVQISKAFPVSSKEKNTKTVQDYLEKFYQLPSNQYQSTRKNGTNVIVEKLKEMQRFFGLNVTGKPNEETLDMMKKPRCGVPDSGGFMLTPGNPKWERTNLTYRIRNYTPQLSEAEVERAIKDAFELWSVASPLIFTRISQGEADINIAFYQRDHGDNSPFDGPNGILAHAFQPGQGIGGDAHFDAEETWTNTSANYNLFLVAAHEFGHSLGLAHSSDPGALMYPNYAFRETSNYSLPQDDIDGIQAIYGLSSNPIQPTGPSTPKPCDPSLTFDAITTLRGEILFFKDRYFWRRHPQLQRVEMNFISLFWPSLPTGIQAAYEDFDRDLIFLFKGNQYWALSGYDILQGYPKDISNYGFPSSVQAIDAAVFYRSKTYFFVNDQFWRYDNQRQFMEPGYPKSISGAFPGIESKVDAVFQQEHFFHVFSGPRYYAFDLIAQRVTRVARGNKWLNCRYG

Liver [15] = assay: Metabolic stability in rat liver S9 fraction assessed as formation of 4-(4-(ethylcarbamoyloxy)phenoxy)benzenesulfinic acid at 50 uM after 30 mins by reversed-phase LC/MS analysis; format: ADME, subcellular; settings: s9, 0.5 h; outline: as §2
Plasma [16] = assay: AUC (0 to last) in C57Bl/6J mouse plasma assessed as 4-(4-(thiiran-2-ylmethylsulfonyl)phenoxy)phenol at 25 mg/kg, sc; format: ADME, organism-based; set-up: time 0 - last, dose 25 mg/kg, route subcutaneous; settings: in vivo; outline: as §1
Brain [17] = assay: Metabolic stability in C57Bl/6J mouse brain assessed as formation of 4-(4-(thiiran-2-ylmethylsulfonyl)phenoxy)phenol at 25 mg/kg, sc measured at 10 to 240 mins; format: ADME, organism-based; set-up: dose 25 mg/kg, route subcutaneous; settings: in vivo; outline: as §3
[18] = biological target: Matrix metalloproteinase-9 (Homo sapiens, UniProt P14780); assay: Inhibition of human recombinant MMP-9 catalytic domain using MOCAcPLGLA2pr(Dnp)AR-NH2 as substrate by fluorescence spectrophotometric analysis
Sequence of Matrix metalloproteinase-9 (P14780 whole entry, the tested form may be a part): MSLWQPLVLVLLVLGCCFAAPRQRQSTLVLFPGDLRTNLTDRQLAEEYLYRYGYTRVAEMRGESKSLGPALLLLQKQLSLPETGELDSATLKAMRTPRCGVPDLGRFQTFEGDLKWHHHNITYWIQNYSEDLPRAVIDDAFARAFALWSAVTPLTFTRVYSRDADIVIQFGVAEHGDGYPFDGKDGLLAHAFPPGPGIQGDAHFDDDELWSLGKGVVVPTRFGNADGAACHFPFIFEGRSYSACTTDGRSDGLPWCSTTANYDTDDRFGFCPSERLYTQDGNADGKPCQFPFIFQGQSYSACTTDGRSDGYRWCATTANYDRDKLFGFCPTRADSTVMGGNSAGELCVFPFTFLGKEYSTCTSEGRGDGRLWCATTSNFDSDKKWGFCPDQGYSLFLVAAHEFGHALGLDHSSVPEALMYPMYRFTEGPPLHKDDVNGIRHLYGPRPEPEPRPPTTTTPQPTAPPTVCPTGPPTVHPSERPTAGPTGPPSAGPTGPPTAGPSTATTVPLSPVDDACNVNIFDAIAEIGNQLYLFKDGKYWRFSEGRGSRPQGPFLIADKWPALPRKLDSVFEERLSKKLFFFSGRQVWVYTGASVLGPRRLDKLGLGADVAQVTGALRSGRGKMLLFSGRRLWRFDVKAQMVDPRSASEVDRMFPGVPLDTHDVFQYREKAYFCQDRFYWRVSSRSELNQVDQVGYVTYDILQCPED

Brain [19] = assay: Elimination half life in C57Bl/6J mouse brain assessed as 4-(4-(thiiran-2-ylmethylsulfonyl)phenoxy)phenol at 25 mg/kg, sc; format: ADME, organism-based; set-up: dose 25 mg/kg, route subcutaneous; settings: in vivo; outline: as §1
Liver [20] = assay: Half life in rat liver S9 fraction at 10 uM by reversed-phase UPLC/ESI-MRM analysis; format: ADME, subcellular; settings: s9, 10 µM
Outline: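 Male rat liver S9 (1.0 mg) with 0.5 mM NADPH and 10 µM compound (both final) in 50 mM potassium phosphate, pH 7.4, at 37 °C, sampled over time. Aliquots were stopped with acetonitrile containing internal standard, and the supernatant was run by UPLC/ESI-MRM. Half-lives used first-order kinetics on peak-area ratios to internal standard.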

[21] = Ratio of AUC in brain to plasma in C57Bl/6J mouse assessed as 4-(4-(thiiran-2-ylmethylsulfonyl)phenoxy)phenol at 25 mg/kg, sc; format: ADME, organism-based; set-up: dose 25 mg/kg, route subcutaneous
Homo sapiens = species on record: Homo sapiens; assay: Selectivity ratio of Ki for human recombinant MMP-8 catalytic domain to Ki for human recombinant MMP-2
Brain [22] = assay: Drug uptake in C57Bl/6J mouse brain assessed as 4-(4-(thiiran-2-ylmethylsulfonyl)phenoxy)phenol measured per mg of tissue at 25 mg/kg, sc measured at 4 hrs by reversed phase UPLC/ESI-MRM analysis; format: ADME, organism-based; set-up: dose 25 mg/kg, route subcutaneous; settings: in vivo; outline: as §3
Plasma [23] = assay: Elimination half life in C57Bl/6J mouse plasma assessed as 4-(4-(thiiran-2-ylmethylsulfonyl)phenoxy)phenol at 25 mg/kg, sc; format: ADME, organism-based; set-up: dose 25 mg/kg, route subcutaneous; settings: in vivo; outline: as §1
Liver [24] = assay: Metabolic stability in rat liver S9 fraction assessed as formation of 4-(4-(thiiran-2-ylmethylsulfonyl)phenoxy)phenol at 50 uM after 30 mins by reversed-phase LC/MS analysis; format: ADME, subcellular; settings: s9, 0.5 h; outline: as §2
Brain [25] = assay: AUC (0 to last) in C57Bl/6J mouse brain assessed as 4-(4-(thiiran-2-ylmethylsulfonyl)phenoxy)phenol at 25 mg/kg, sc; format: ADME, organism-based; set-up: dose 25 mg/kg, route subcutaneous; settings: in vivo; outline: as §1
[26] = biological target: MMP-2/MMP-9 (Homo sapiens) (UniProt P08253+P14780); assay: Selectivity ratio of Ki for human recombinant MMP-9 catalytic domain to Ki for human recombinant MMP-2
Liver [27] = assay: Metabolic stability in rat liver S9 fraction assessed as formation of {4-[4-(1-Oxo-1lambda4-thiiran-2-ylmethanesulfonyl)-phenoxy]-phenyl}-carbamic acid methyl ester at 50 uM after 30 mins by reversed-phase LC/MS analysis; format: ADME, subcellular; settings: s9, 0.5 h; outline: as §2
Liver [28] = assay: Metabolic stability in rat liver S9 fraction assessed as formation of 4-(4-(methoxycarbonylamino)phenoxy)benzenesulfinic acid at 50 uM after 30 mins by reversed-phase LC/MS analysis; format: ADME, subcellular; settings: s9, 0.5 h; outline: as §2
Liver [29] = assay: Metabolic stability in rat liver S9 fraction assessed as formation of 4-(4-(thiiran-2-ylmethylsulfonyl)phenoxy)aniline at 50 uM after 30 mins by reversed-phase LC/MS analysis; format: ADME, subcellular; settings: s9, 0.5 h; outline: as §2

CCNC(=O)Oc1ccc(Oc2ccc(S(=O)(=O)CC3CS3)cc2)cc1 (stereo not drawn)
AUC (Brain [1]): 129 pmol·min/mg
Stability (Liver [2]): Unstable
pKi [3]: 4.77
Stability (Plasma [4]): Unstable
inhibition [5]: inactive
pKi [6]: 6.26
AUC (Plasma [7]): 69.9 µM·min
Drug uptake (Brain [8]): 1.35 pmol
inhibition [9]: inactive
inhibition [10]: 37%
Ratio Ki [11]: 20
concentration (Plasma [12]): 114 nM
concentration (Plasma [13]): 1240 nM
alphat1/2 (Plasma [14]): 41.3 min
pKi (Neutrophil collagenase): 4.82
Stability (Liver [15]): Unstable
AUClast (Plasma [16]): 54 µM·min
Stability (Brain [17]): Unstable
pKi [18]: 4.92
beta t1/2 (Brain [19]): 8.88 h
t1/2 (Liver [20]): 0.38 h
Ratio AUC [21]: 1.64
Ratio Ki (Homo sapiens): 20
Drug uptake (Brain [22]): 0.255 pmol
beta t1/2 (Plasma [23]): 7.7 h
Stability (Liver [24]): Unstable
AUClast (Brain [25]): 88.8 pmol·min/mg
Ratio Ki [26]: 20

COC(=O)Nc1ccc(Oc2ccc(S(=O)(=O)CC3CS3)cc2)cc1 (stereo not drawn)
pKi [3]: 5.59
inhibition [5]: inactive
pKi [6]: 7.30
inhibition [9]: inactive
inhibition [10]: 38%
Stability (Liver [27]): Unstable
Stability (Liver [28]): Unstable
Stability (Liver [29]): Unstable
t1/2 (Liver [20]): 0.293 h
Ratio Ki [26]: 2
